In PubChem BioAssay AID488972 (Southern Research Specialized Biocontainment Screening …, 2010) one finds IC50 data, which are given here for 21 molecules.

Active and inactive are the calls of the source.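 How the source made its calls: active means compounds blocking at least half of the virus-caused cell damage; inactive means the rest.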 Some results are limits rather than exact numbers.

For this test, the system named is HEp-2 RSV Long CPE, luminescence viability. The experiment in a line: RSV cytopathic effect inhibition in HEp-2 cells, dose response, cell-based, RSV Long, luminescence viability, purified and synthesized compounds (AID 488972). The essentials:
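Assay system: RSV Long-infected HEp-2 cells. Times: six-day compound and virus exposure at 37 °C. Detection: luminescence-based measurement of viral cytopathic effect. Repeats: triplicate wells per dose.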
For `CSc1ncccc1C(=O)Nc1nc(C)cs1`, the IC50 was > 50 µM (inactive). For `Cc1ccc(NC(=O)[C@@H]2CCCN2S(=O)(=O)c2cccc3cccnc23)c(C)c1` the value was 7.81 µM. As for `Cc1ccc(NC(=O)C2CCCN2S(=O)(=O)c2ccccc2)c(C)c1` (stereo unspecified), the IC50 was > 50 µM (inactive). The figure for `Cc1ccc(NC(=O)C2CCCN2S(C)(=O)=O)c(C)c1` (stereo unspecified) is > 50 µM (inactive); for `Cc1ccc(NC(=O)C2CCCN2S(=O)(=O)c2cccc3ccccc23)c(C)c1` (stereo unspecified) it is > 50 µM (inactive); for `Cc1ccc(NC(=O)C2CCCN2S(=O)(=O)c2cccc3cc(C)cnc23)c(C)c1` (stereo unspecified) it is > 50 µM (inactive). The figure for `Cc1ccc(NC(=O)CNS(=O)(=O)c2cccc3cccnc23)c(C)c1` is > 50 µM (inactive); for `Cc1ccc(NC(=O)C2CCCN2Cc2cccc3cccnc23)c(C)c1` (stereo unspecified) it is > 50 µM (inactive); for `Cc1ccc(NC(=O)C2CCCN2S(=O)(=O)c2cccc3cnccc23)c(C)c1` (stereo unspecified) it is > 50 µM (inactive). The figure for `Cc1ccc(NC(=O)C(C)NS(=O)(=O)c2cccc3cccnc23)c(C)c1` (stereo unspecified) is > 50 µM (inactive); for `Cc1ccc(NC(=O)C2CCCN2Cc2ccccc2)c(C)c1` (stereo unspecified) it is > 50 µM (inactive); for `Cc1ccc(NC(=O)C2CCCN2S(=O)(=O)c2cccc3cccnc23)c(C)c1` (stereo unspecified) it is 13.2 µM. In the case of `Cc1ccc(NC(=O)CN(C)S(=O)(=O)c2cccc3cccnc23)c(C)c1`, the IC50 is > 50 µM (inactive). For `Cc1ccc(NC(=O)C2CCCN2S(=O)(=O)c2ccc3ncccc3c2)c(C)c1` (stereo unspecified) the value was > 50 µM (inactive). The figure for `CSc1ncccc1C(=O)Nc1nc(C(C)(C)C)cs1` is 16.2 µM; for `O=C(Nc1ccc(C(F)(F)F)cc1[N+](=O)[O-])O[C@H]1[C@H](Cc2ccccc2)NS(=O)(=O)[C@H]2C[C@@H]3C=C[C@]12O3` it is > 50 µM (inactive); for `Cc1ccc(NC(=O)[C@H]2CCCN2S(=O)(=O)c2cccc3cccnc23)c(C)c1` it is > 50 µM (inactive). For `CC(C)(C)c1csc(NC(=O)c2cccnc2)n1` the value was > 50 µM (inactive); for `Cc1csc(NC(=O)c2cccnc2)n1`, > 50 µM (inactive); for `Cc1ccc(NC(=O)C2CCCN2C(=O)c2ccccc2)c(C)c1` (stereo unspecified), > 50 µM (inactive). Take `Cc1ccc(NC(=O)C2CCCN2C(=O)c2cccc3cccnc23)c(C)c1` (stereo unspecified): the IC50 was > 50 µM (inactive).
